Experimental data of several laboratories.
Target: Serine/threonine-protein kinase 16 (STK16, Homo sapiens, UniProt O75716)

`Cc1nn(C)cc1-c1nc2c(N3CCN(Cc4ccc(Cl)cc4)CC3)c(Cl)cnc2[nH]1` has a remaining binding of 18% (binding, competition with immobilised ligand; 1 µM).
`Cn1cc(-c2cccc(N3CCc4c(sc5c4CC(C)(C)C5)C3=O)c2CO)cc(Nc2ccncn2)c1=O` gave an inhibition of -3% (enzyme activity, inhibitor; 1 µM).
`CC(C)(C)c1cc(C=C(C#N)C#N)cc(Br)c1O` has a remaining activity of 99.2% (enzyme activity, inhibitor; 0.5 µM).
The inhibition of `Cn1cc(-c2cc(F)cc(N3CCn4c(cc5c4CCCC5)C3=O)c2CO)cc(Nc2ccc(N3CCN(C4COC4)CC3)cn2)c1=O` is reported as 10% (enzyme activity, inhibitor; 0.1 µM).
With `O=c1[nH]c2ccccc2n1C1CCN(Cc2ccc(-c3[nH]c4cc5ncnc5cc4nc3-c3ccccc3)cc2)CC1` the remaining signal was 99.5% (cell-free assay; 0.5 µM).
With `COc1ncccc1-c1cnn2ccc(N3CCN(C(=O)OC(C)C)CC3)nc12` the remaining binding was 55% (binding, competition with immobilised ligand; 1 µM).
With `Nc1ncc(-c2nc(N3CCOCC3)nc(N3CCOCC3)n2)c(C(F)F)n1` the remaining binding was 56% (binding, competition with immobilised ligand; 10 µM).
For `Cn1cncc1[C@@](O)(COc1ccc(C#N)cc1-c1ccc(OC(F)(F)F)cc1)c1ccc(C#N)cc1`, the remaining binding was 99% (cell-free assay, competition with immobilised ligand; 1 µM).
`COc1cc(Nc2ncc(F)c(Nc3ccc4c(n3)NC(=O)C(C)(C)O4)n2)cc(OC)c1OC` gave an inhibition of 100% (binding, competition with immobilised ligand; 10 µM).
